These compounds were tested against T1, Inhibitor of nuclear factor kappa-B kinase subunit beta (Homo sapiens, UniProt O14920) (assay: Inhibition of FLAG-tagged human recombinant IKKbeta phosphorylation expressed in baculovirus infected insect Sf9 cells after 1 hr by luminescence assay).
T1 sequence (O14920 whole entry): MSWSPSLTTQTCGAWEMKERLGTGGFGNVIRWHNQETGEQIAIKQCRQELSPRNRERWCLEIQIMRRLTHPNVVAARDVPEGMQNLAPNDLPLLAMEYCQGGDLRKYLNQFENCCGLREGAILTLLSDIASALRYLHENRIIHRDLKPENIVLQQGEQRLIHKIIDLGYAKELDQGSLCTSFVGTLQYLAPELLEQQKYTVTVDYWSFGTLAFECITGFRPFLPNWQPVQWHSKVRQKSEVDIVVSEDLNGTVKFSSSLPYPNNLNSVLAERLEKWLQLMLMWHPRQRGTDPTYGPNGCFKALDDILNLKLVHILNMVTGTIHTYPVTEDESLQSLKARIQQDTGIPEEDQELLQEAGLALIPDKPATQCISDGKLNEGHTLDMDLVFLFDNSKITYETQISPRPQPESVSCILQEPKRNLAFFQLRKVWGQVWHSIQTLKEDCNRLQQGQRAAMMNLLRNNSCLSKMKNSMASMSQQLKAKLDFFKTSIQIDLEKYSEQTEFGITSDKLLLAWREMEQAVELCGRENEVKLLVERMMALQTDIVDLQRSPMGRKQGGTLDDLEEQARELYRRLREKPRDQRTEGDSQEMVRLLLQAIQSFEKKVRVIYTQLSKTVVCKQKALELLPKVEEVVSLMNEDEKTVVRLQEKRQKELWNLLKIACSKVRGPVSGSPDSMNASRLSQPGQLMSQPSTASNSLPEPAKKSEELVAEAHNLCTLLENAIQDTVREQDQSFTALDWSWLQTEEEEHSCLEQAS
Method in brief: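 Reaction run 1 h at room temperature in 25 mmol/l HEPES pH 7.5, 10 mmol/l Mg acetate, DTT, 0.01% BSA and 0.01% Tween20, with 500 nmol ATP and GST-IκBα substrate. Kinase-Glo added, 10 min, luminescence from remaining ATP measured.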

Compound	IC50
CC(C)=CC(=O)O[C@@H]1CC(C)(C)C[C@H]2C3=CC[C@@H]4[C@@]5(C)CC[C@H](OC(=O)/C=C/c6ccccc6)C(C)(C)[C@@H]5CC[C@@]4(C)[C@]3(C)CC[C@@]12C(=O)O	0.94 µM
C/C=C(\C)C(=O)O[C@@H]1CC(C)(C)C[C@H]2C3=CC[C@@H]4[C@@]5(C)CC[C@H](O)C(C)(C)[C@@H]5CC[C@@]4(C)[C@]3(C)CC[C@@]12C(=O)O	2.62 µM
C/C=C(\C)C(=O)O[C@@H]1CC(C)(C)C[C@H]2C3=CC[C@@H]4[C@@]5(C)CC[C@H](OC(=O)/C=C/c6ccccc6)C(C)(C)[C@@H]5CC[C@@]4(C)[C@]3(C)CC[C@@]12C(=O)O	1.2 µM
